Here are results for 16 compounds from PubChem BioAssay.

The structures appear in SMILES notation. Calls of active or inactive are those of the source.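 Rule for the calls, unless noted: active = viability at or below 30% in both replicate assays; inconclusive = viability at or below 30% in just one of the two assays; inactive = the rest.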

A short description of assay [1]: Her2 expression decrease, cell viability multiplex – SKBR3 breast tumor cells, AlphaScreen, ATP viability, primary screen (AID 461;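 active = Her2 level under about 52% in both replicate screens, with viability over 70% of control, limit read from the data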;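 for Her2 level: lower value means less Her2 protein in the cells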;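 for viability: percent of carrier control wells set as 100% viability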). Conditions: SKBR3 Her2 protein level, 18-24 h, measured here: SKBR3 viability, ATP luminescence, at 10 µM. (In general: Bead proximity is the source of the signal in Alpha formats.)
Assay [2] addresses Receptor tyrosine-protein kinase erbB-2 (Homo sapiens) (UniProt P04626). The assay is described as above. To be noted: 18-24 h, at 10 µM, stronger effect = lower value.
Assay [3] can be described thus: reduced viability of SK-BR-3 breast cancer cells – cell-based, 24 h, human, pilot screen (AID 572;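 active = viability at or below 10% of carrier control in both of two separate runs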;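 note: compound exposure lasted between 18 and 24 h rather than exactly 24 h; 100% = carrier-treated control wells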). To be noted: SK-BR-3 viability, CellTiter-Glo luminescence, at 10 µM, stronger effect = lower value.
A short description of assay [4]: HUVEC growth inhibition – cell-based, human, primary screen (AID 575).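 Note: 100% = median of untreated cell wells with 0.1% DMSO on each plate.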 Conditions: HUVEC proliferation, CellTiter-Glo luminescence, 72 h; at 10 µM; stronger effect = lower value. In a few lines: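 Assay system: Primary human umbilical vein endothelial cells | Quantity: 1250 cells per well | Medium: Supplemented EBM, 2% fetal bovine serum | Detection: CellTiter-Glo luminescence measuring cellular ATP | Read-out: % viability vs DMSO wells | Plate: Collagen-coated 384-well format | Times: 72 h exposure, 37 °C, 5% CO2, 30 min RT equilibration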
On the technique in general: ATP-based viability assays read luminescence as a measure of living cells.

Assay [5] in a line: H69AR cell proliferation blockers – human, duplicate replicates, primary screen (AID 580;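 active = viability at or under a set limit in both replicates, limit being median viability minus 3 SD, cut at about 48% in these data, passing the limit was not always enough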;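 note: 100% = mean luminescence of untreated wells and 0% = no signal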). To be noted: H69AR lung tumor cells viability, ATP luminescence, 72 h; at 10 µM; stronger effect = lower value.
Assay [6] is described as follows: MRP1 drug-resistance reversers in H69AR cells – cell-based, doxorubicin co-treatment, pilot screen (AID 601;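 active = viability loss from added drug above about 55%, and viability with drug at most 40%, in both replicates, limit read from the data, passing the limit was not always enough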). To be noted: CellTiter-Glo, 72 h, at 10 µM; for differential viability (reversal): stronger effect = higher value.
Assay [7] can be described thus: yeast transport mutant growth inhibition pilot in 384-well plates, post-Golgi transport modulator project (AID 636; in the data active = inhibition above about 31%). To be noted: absorbance 615 nm, about 18 h, stronger effect = higher value.
A short description of assay [8]: growth suppression of yeast trafficking mutant, preliminary HTS, modulators of trafficking downstream of Golgi apparatus project, 1536-format plate, OD 615 nm (AID 637; in the data active = inhibition above about 30%). Conditions: yeast transport mutant growth, absorbance 615 nm, 18 h; stronger effect = higher value.
[9] abbreviates: H69AR cells + 2 uM doxorubicin, measured here: viability with 2 uM doxorubicin, stronger effect = lower value.
[10] abbreviates: H69AR cells, compound alone cytotoxicity.

Sequence of Receptor tyrosine-protein kinase erbB-2 (Homo sapiens) (P04626 whole entry, looked up): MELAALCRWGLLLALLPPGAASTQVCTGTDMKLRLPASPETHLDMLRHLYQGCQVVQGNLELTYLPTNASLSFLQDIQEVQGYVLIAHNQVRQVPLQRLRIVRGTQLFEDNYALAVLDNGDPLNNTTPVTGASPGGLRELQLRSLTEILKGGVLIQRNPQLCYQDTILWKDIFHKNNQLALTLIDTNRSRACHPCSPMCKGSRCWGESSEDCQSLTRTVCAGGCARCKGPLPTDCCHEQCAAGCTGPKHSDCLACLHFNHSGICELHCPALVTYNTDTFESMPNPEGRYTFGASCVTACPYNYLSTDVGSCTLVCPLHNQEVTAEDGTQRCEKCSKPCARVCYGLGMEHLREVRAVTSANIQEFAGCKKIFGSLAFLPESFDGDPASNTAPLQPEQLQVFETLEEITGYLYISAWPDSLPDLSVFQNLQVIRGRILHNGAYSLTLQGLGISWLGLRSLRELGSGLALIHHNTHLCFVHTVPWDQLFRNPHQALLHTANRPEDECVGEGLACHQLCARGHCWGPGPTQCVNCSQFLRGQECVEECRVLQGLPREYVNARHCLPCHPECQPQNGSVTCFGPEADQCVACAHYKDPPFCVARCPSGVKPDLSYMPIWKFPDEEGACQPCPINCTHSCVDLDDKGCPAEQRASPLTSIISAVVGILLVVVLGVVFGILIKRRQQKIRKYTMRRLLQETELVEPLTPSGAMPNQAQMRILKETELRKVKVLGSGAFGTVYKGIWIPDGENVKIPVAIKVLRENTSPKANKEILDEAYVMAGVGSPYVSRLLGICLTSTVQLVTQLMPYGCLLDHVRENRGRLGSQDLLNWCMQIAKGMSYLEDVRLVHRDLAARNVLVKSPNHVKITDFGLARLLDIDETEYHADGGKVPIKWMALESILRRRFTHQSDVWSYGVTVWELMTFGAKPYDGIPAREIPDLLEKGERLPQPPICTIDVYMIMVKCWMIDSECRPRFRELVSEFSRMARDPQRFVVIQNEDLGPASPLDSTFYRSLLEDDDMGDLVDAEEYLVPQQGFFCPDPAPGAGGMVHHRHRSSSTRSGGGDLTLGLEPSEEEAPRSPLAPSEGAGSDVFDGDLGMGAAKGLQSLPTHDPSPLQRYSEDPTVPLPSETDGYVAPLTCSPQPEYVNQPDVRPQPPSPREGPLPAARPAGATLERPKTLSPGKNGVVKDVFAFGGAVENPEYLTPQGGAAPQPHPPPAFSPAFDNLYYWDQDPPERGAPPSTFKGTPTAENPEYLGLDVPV

By viability is commonly meant a read-out of living cells in per cent, often relative to untreated cells. The inhibition is the drop in the measured response relative to a control, in per cent. Turning to `COC(=O)c1cc2ccsc2n1CC(=O)Nc1cc(C)cc(C)c1`, the viability in assay [1] was 96.5%; in assay [3], 96.5% (inactive); in assay [4], 64% (inactive); in assay [5] it was 84.8% (inactive); in assay [6] (setting [9]), 84.8%; in assay [6] (setting [10]), 84.8%. The Her2 level in assay [2] was 124% (inactive). In assay [6] (H69AR cells + 2 uM doxorubicin), the differential viability (reversal) is -0.08% (inactive). The inhibition in assay [7] was 1.92% (inactive); in assay [8], 14.3% (inactive).
With `CC(C)(C)n1nnnc1CN1CCC(NC(=O)NC2CCCCC2)CC1`, the viability in assay [1] is 95%; in assay [3], 95% (inactive); in assay [4], 97% (inactive); in assay [5], 106% (inactive); in assay [6] (setting [9]), 91.3%; in assay [6] (setting [10]), 106%. Besides, the Her2 level in assay [2] was 72% (inactive). In addition, the differential viability (reversal) in assay [6] (H69AR cells + 2 uM doxorubicin) was 15.1% (inactive). In addition, the inhibition in assay [7] is -5.53% (inactive); in assay [8], -2.5% (inactive).
Turning to `CCOC(=O)CSc1nnc([C@H](C)NC(=O)OC(C)(C)C)o1`, the viability in assay [1] was 104%; in assay [3], 104% (inactive); in assay [4], 107% (inactive); in assay [5] it was 106% (inactive); in assay [6] (setting [9]) it was 85.7%; in assay [6] (setting [10]), 106%. Further, the Her2 level in assay [2] is 97% (inactive). Also, in assay [6] (H69AR cells + 2 uM doxorubicin), the differential viability (reversal) is 20.2% (inactive). The inhibition in assay [7] is -5.58% (inactive); in assay [8], -10.2% (inactive).
`COC(=O)[C@H](C)NC(=O)NCc1ccc(F)cc1`: the viability in assay [1] is 102%; in assay [3], 102% (inactive); in assay [4], 102% (inactive); in assay [5], 95.3% (inactive); in assay [6] (setting [9]), 104%; in assay [6] (setting [10]), 95.3%. For the same compound, the Her2 level in assay [2] was 95% (inactive). For the same compound, the differential viability (reversal) in assay [6] (H69AR cells + 2 uM doxorubicin) is -8.8% (inactive). Also, the inhibition was -2.21% (inactive) in assay [7] and -1.43% (inactive) in assay [8].
Turning to `CN(C)/C=N/c1ncnc2c1cnn2-c1ccc(C(F)(F)F)cn1`, the viability in assay [1] was 108%; in assay [3], 108% (inactive); in assay [4], 104% (inactive); in assay [5], 81.8% (inactive); in assay [6] (setting [9]), 82.3%; in assay [6] (setting [10]) it was 81.8%. Besides, the Her2 level in assay [2] is 100% (inactive). The differential viability (reversal) in assay [6] (H69AR cells + 2 uM doxorubicin) is -0.51% (inactive). For the same compound, the inhibition is -4.42% (inactive) in assay [7] and -4.29% (inactive) in assay [8].
On to `CC(C(=O)NC1CCCCCC1)N(c1ccccc1)S(C)(=O)=O` (stereo not given), for which the viability was 112% in assay [1]; 112% (inactive) in assay [3]; 114% (inactive) in assay [4]; 109% (inactive) in assay [5]; 103% in assay [6] (setting [9]); 109% in assay [6] (setting [10]). In addition, the Her2 level in assay [2] is 97.5% (inactive). Besides, in assay [6] (H69AR cells + 2 uM doxorubicin), the differential viability (reversal) is 6.19% (inactive). The inhibition is -2.24% (inactive) in assay [7] and 2.79% (inactive) in assay [8].
With `O=C(O)c1cccc(NS(=O)(=O)c2ccc3nnn(O)c3c2)c1`, the viability in assay [1] was 123%; in assay [3], 123% (inactive); in assay [4], 94.9% (inactive); in assay [5], 102% (inactive); in assay [6] (setting [9]), 98%; in assay [6] (setting [10]), 102%. Also, in assay [2], the Her2 level was 87% (inactive). In addition, the differential viability (reversal) in assay [6] (H69AR cells + 2 uM doxorubicin) was 3.63% (inactive). Further, the values for the inhibition in assay [7] and in assay [8] were -4.27% (inactive) and 5.71% (inactive), respectively.
For the compound `Cc1ccc(C)c(N2CCN(S(=O)(=O)c3ccc4c(c3)OCCO4)CC2)c1`, the viability is 97.5% in assay [1]; 97.5% (inactive) in assay [3]; 99.2% (inactive) in assay [4]; 106% (inactive) in assay [5]; 101% in assay [6] (setting [9]); 106% in assay [6] (setting [10]). In addition, the Her2 level in assay [2] was 96.5% (inactive). Further, in assay [6] (H69AR cells + 2 uM doxorubicin), the differential viability (reversal) is 4.96% (inactive). In addition, the inhibition in assay [7] is -4.81% (inactive); in assay [8], -3.97% (inactive).
On to `O=C(Cn1cnc2c(oc3ccccc32)c1=O)N1CCN(c2ccccc2)CC1`, for which the viability in assay [1] is 95%; in assay [3] it was 95% (inactive); in assay [4], 91.6% (inactive); in assay [5], 84.9% (inactive); in assay [6] (setting [9]) it was 87.7%; in assay [6] (setting [10]), 84.9%. For the same compound, the Her2 level in assay [2] was 91.5% (inactive). In assay [6] (H69AR cells + 2 uM doxorubicin), the differential viability (reversal) was -2.86% (inactive). The inhibition in assay [7] was -0.66% (inactive); in assay [8], 3.65% (inactive).
With `Cc1ccc(F)cc1NC(=O)Cc1nn(C)c(=O)c2ccccc12`, the viability in assay [1] was 96.5%; in assay [3], 96.5% (inactive); in assay [4], 74.1% (inactive); in assay [5], 93.4% (inactive); in assay [6] (setting [9]) it was 77.6%; in assay [6] (setting [10]) it was 93.4%. The Her2 level in assay [2] is 74.5% (inactive). Also, the differential viability (reversal) in assay [6] (H69AR cells + 2 uM doxorubicin) is 15.8% (inactive). In addition, the inhibition is -0.66% (inactive) in assay [7] and -0.16% (inactive) in assay [8].
As to `O=C1N2c3ccccc3CCc3cccc(c32)C1(O)C(F)(F)F` (stereo not given), the viability in assay [1] is 94.5%; in assay [3] it was 94.5% (inactive); in assay [4], 96.4% (inactive); in assay [5], 95.7% (inactive); in assay [6] (setting [9]), 95%; in assay [6] (setting [10]), 95.7%. In addition, in assay [2], the Her2 level is 90.5% (inactive). For the same compound, in assay [6] (H69AR cells + 2 uM doxorubicin), the differential viability (reversal) was 0.66% (inactive). Moreover, the figures for the inhibition in assay [7] and in assay [8] were -5.87% (inactive) and 6.56% (inactive), respectively.
With `c1ccc2c(c1)sc1nnnn12`, the viability in assay [1] is 94.5%; in assay [3] it was 94.5% (inactive); in assay [4], 79.9% (inactive); in assay [5], 86.6% (inactive); in assay [6] (setting [9]) it was 100%; in assay [6] (setting [10]) it was 86.6%. In addition, the Her2 level in assay [2] is 81% (inactive). Moreover, the differential viability (reversal) in assay [6] (H69AR cells + 2 uM doxorubicin) was -13.7% (inactive). For the same compound, the inhibition in assay [7] was -5.07% (inactive); in assay [8] it was 1.97% (inactive).
On to `COC(=O)C1=C(C)C(c2cccs2)NC(=O)N1C` (stereo not given), for which the viability in assay [1] is 92.5%; in assay [3], 92.5% (inactive); in assay [4], 102% (inactive); in assay [5], 95.3% (inactive); in assay [6] (setting [9]) it was 85.2%; in assay [6] (setting [10]), 95.3%. The Her2 level in assay [2] is 86.5% (inactive). For the same compound, the differential viability (reversal) in assay [6] (H69AR cells + 2 uM doxorubicin) is 10.1% (inactive). In addition, the inhibition in assay [7] is -6.13% (inactive); in assay [8] it was 1.48% (inactive).
Take `COc1ccc(OC)c(S(=O)(=O)Nc2ccc(C(N)=O)cc2)c1`: the viability in assay [1] was 98.5%; in assay [3], 98.5% (inactive); in assay [4], 110% (inactive); in assay [5] it was 94% (inactive); in assay [6] (setting [9]), 88.4%; in assay [6] (setting [10]), 94%. The Her2 level in assay [2] was 91% (inactive). Further, the differential viability (reversal) in assay [6] (H69AR cells + 2 uM doxorubicin) is 5.67% (inactive). The figures for the inhibition in assay [7] and in assay [8] were -4.61% (inactive) and -2.3% (inactive), respectively.
Turning to `O=C(Cn1nnc(-c2cccc(C(F)(F)F)c2)n1)NC(=O)NCc1ccco1`, the viability in assay [1] was 89%; in assay [3] it was 89% (inactive); in assay [4], 98.3% (inactive); in assay [5], 74.1% (inactive); in assay [6] (setting [9]) it was 77.5%; in assay [6] (setting [10]), 74.1%. Further, in assay [2], the Her2 level was 102% (inactive). In addition, the differential viability (reversal) in assay [6] (H69AR cells + 2 uM doxorubicin) was -3.41% (inactive). Further, the inhibition in assay [7] was -1.05% (inactive); in assay [8] it was -1.82% (inactive).
In the case of `CCOc1ccc(NC(=O)CSc2nnc(Cc3cccn3C)n2-c2ccc(OC)cc2)cc1`, the viability in assay [1] was 82%; in assay [3], 82% (inactive); in assay [4], 79.5% (inactive); in assay [5] it was 90.6% (inactive); in assay [6] (setting [9]), 95.9%; in assay [6] (setting [10]), 90.6%. In assay [2], the Her2 level is 81% (inactive). In assay [6] (H69AR cells + 2 uM doxorubicin), the differential viability (reversal) was -5.27% (inactive). The inhibition is -1.49% (inactive) in assay [7] and -8.03% (inactive) in assay [8].
